Reference: ChEMBL document CHEMBL4706681, “New 2-Pyrazoline and Hydrazone Derivatives as Potent and Selective Monoamine Oxidase A Inhibitors” (J Med Chem, 2021)

What was measured:
[1] = Permeability of compound in PBS/EtOH buffer (70:30) at 25 ug/ml incubated for 16 hrs by UV plate reader based PAMPA-BBB
[2] = molecular target: T1, Amine oxidase [flavin-containing] A (Homo sapiens, UniProt P21397); experiment: Inhibition of recombinant human MAO-A expressed in baculovirus infected BTI insect cells using p-tyramine as substrate incubated for 30 mins by Amplex red reagent based fluorescence analysis
T1 sequence (P21397 whole entry): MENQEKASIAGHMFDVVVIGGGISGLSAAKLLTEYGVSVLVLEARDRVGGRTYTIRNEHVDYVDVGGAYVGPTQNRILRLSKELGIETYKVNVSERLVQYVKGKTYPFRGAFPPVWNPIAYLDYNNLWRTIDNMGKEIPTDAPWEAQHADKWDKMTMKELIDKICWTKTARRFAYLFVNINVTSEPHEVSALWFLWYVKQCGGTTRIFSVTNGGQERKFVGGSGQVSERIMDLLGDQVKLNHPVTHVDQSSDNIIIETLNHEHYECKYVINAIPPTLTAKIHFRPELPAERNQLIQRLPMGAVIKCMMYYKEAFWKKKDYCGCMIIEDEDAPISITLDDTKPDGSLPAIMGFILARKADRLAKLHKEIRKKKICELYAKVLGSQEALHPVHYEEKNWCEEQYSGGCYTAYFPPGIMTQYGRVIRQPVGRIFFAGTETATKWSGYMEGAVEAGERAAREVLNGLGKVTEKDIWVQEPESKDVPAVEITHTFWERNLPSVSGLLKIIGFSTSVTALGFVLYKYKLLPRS

[3] = Selectivity index, ratio of Ki for inhibition of recombinant human MAO-A to Ki for inhibition of recombinant human MAO-B using p-tyramine as substrate
[4] = molecular target: T2, Amine oxidase [flavin-containing] B (Homo sapiens, UniProt P27338); experiment: Inhibition of recombinant human MAO-B expressed in baculovirus infected BTI insect cells using p-tyramine as substrate incubated for 30 mins by Amplex red reagent based fluorescence analysis; type: cell-based
T2 sequence (P27338 whole entry): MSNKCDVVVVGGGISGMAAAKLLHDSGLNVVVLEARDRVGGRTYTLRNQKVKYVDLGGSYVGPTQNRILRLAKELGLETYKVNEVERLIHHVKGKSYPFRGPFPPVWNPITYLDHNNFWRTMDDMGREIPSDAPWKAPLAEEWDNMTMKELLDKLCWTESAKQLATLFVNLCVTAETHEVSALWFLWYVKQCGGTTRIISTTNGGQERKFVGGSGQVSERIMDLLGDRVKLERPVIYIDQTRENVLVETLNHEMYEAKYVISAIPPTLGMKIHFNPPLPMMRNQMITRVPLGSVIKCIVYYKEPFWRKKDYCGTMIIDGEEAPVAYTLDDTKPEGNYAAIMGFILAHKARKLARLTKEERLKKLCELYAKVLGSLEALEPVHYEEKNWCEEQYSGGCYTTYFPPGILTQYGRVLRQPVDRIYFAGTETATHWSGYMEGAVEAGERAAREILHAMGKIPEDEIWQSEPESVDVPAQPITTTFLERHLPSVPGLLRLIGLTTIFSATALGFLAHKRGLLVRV

[5] = Cytotoxicity against human HepG2 cells assessed as cell viability at 30 uM incubated for 2 hrs by MTT assay relative to control; type: cell-based; settings: read-out: Activity
Summary of the method: (§1)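 HepG2 human hepatoma cells; viability read by MTT assay, with 0.1% DMSO as vehicle control. Viability given as % of control, mean ± SEM (n = 3); p < 0.05 taken as significant.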

[6] = Cytotoxicity against human HepG2 cells assessed as cell viability at 7.5 uM incubated for 2 hrs by MTT assay relative to control; type: cell-based; settings: read-out: Activity; summary of the method: as §1
[7] = Cytotoxicity against human HepG2 cells assessed as cell viability at 15 uM incubated for 2 hrs by MTT assay relative to control; type: cell-based; settings: read-out: Activity; summary of the method: as §1
[8] = molecular target: T1, Amine oxidase [flavin-containing] A; experiment: Reversible inhibition of human MAO-A assessed as residual enzyme activity at 4 fold IC50 incubated for 15 mins and measured before dialysis by dialysis method relative to control
Summary of the method: (§2)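 Dialysed (MWCO 12 000) at 4 °C for 24 h against 100 mM potassium phosphate pH 7.4, 5% sucrose, buffer changed twice. Dialysed and undialysed mixtures assayed together; residual activity from triplicates.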

[9] = molecular target: T1, Amine oxidase [flavin-containing] A; experiment: Reversible inhibition of human MAO-A assessed as residual enzyme activity at 4 fold IC50 incubated for 15 mins and measured 24 hrs post dialysis by dialysis method relative to control; settings: 24.25 h, time 1455 min; summary of the method: as §2
[10] = molecular target: T2, Amine oxidase [flavin-containing] B; experiment: Reversible inhibition of human MAO-B assessed as residual enzyme activity at 4 fold IC50 incubated for 15 mins and measured 24 hrs post dialysis relative to control; settings: 24.25 h, time 1455 min; summary of the method: as §2
[11] = molecular target: T2, Amine oxidase [flavin-containing] B; experiment: Reversible inhibition of human MAO-B assessed as residual enzyme activity at 4 fold IC50 incubated for 15 mins and measured before dialysis relative to control; summary of the method: as §2

SMILES | Ki [2] [µM] | Ratio Ki [3] | Ki [4] [µM] | other results
NCCc1ccc(O)c(O)c1 [DOPAMINE] |  |  |  | Papp at 16 h, 25 ug/ml [1]: 0.32 ×10⁻⁶ cm/s
COc1cccc(C2=NN(C(=O)Cn3c(=O)oc4ccc(Cl)cc43)C(c3ccccc3Cl)C2)c1 (centres undefined) | 0.12 | 0.05 | 2.55 | 
NCCNC(=O)c1ccc(Cl)cn1 [LAZABEMIDE] | > 250 |  |  | viability at 2 h, 30 µM [5]: 85.6%; viability at 2 h, 7.5 µM [6]: 92.4%; viability at 2 h, 15 µM [7]: 89.7%; Activity [8]: 11%; Activity [9]: 97%; Activity [10]: 99%; Activity [11]: 89%
COc1cccc(C2=NN(C(=O)Cn3c(=O)oc4ccc(C)cc43)C(c3ccccc3Cl)C2)c1 (centres undefined) | 0.011 | 4.52 10^-4No_unit | 24.3 | 
COc1cccc(/C=C/C(=N\NC(=O)Cn2c(=O)oc3ccccc32)c2ccccc2)c1 | 0.001 | 1.12 10^-4No_unit | 8.9 | 
Cc1ccc(C2CC(c3ccccc3)=NN2C(=O)Cn2c(=O)oc3ccc(C)cc32)cc1 (centres undefined) | 0.008 | 0.002 | 5.22 | 
COc1ccccc1C1=NN(C(=O)Cn2c(=O)oc3ccc(Cl)cc32)C(c2ccccc2Cl)C1 (centres undefined) | 0.05 | 0.005 | 11 | 
COc1ccc(C2=NN(C(=O)Cn3c(=O)oc4ccccc43)C(c3ccccc3)C2)cc1 (centres undefined) | 0.011 | 0.001 | 9 | 
COc1ccc(C2CC(c3ccccc3)=NN2C(=O)Cn2c(=O)oc3ccc(Cl)cc32)cc1OC (centres undefined) | 3 | 0.06 | 50.2 | 
COc1ccccc1C(/C=C/c1ccccc1Cl)=N/NC(=O)Cn1c(=O)oc2ccccc21 | 0.004 | 6.66 10^-5No_unit | 60 | 
Cc1ccc(C2=NN(C(=O)Cn3c(=O)oc4ccccc43)C(c3ccccc3)C2)cc1 (centres undefined) | 0.019 | 0.003 | 5.55 | 
C[C@]12CC[C@@H]3c4ccc(O)cc4CC[C@H]3[C@@H]1CC[C@@H]2O [ESTRADIOL] |  |  |  | Papp at 16 h, 25 ug/ml [1]: 9.99 ×10⁻⁶ cm/s
Cc1ccc(C2CC(c3ccccc3)=NN2C(=O)Cn2c(=O)oc3ccc(Cl)cc32)cc1 (centres undefined) | 0.04 | 0.005 | 8.55 | 
COc1ccc(C2=NN(C(=O)Cn3c(=O)oc4ccccc43)C(c3cccc(OC)c3OC)C2)cc1 (centres undefined) | 0.125 | 4.9 10^-4No_unit | 255 | 
COc1ccc(C2=NN(C(=O)Cn3c(=O)oc4ccc(Cl)cc43)C(c3ccccc3Cl)C2)cc1 (centres undefined) | 0.065 | 0.003 | 25.6 | 
O=C(Cn1c(=O)oc2ccccc21)N/N=C(\C=C\c1ccccc1)c1ccccc1 | 0.001 | 5.26 10^-5No_unit | 19 | 
CCn1cc(C(=O)O)c(=O)c2cc(F)c(N3CCNC(C)C3)c(F)c21 (centres undefined) [LOMEFLOXACIN] |  |  |  | Papp at 16 h, 25 ug/ml [1]: 0.99 ×10⁻⁶ cm/s
COc1cccc(C2CC(c3ccc(C)cc3)=NN2C(=O)Cn2c(=O)oc3ccc(Cl)cc32)c1OC (centres undefined) | 0.51 | 0.006 | 91.3 | 
Cc1ccc(C2=NN(C(=O)Cn3c(=O)oc4ccc(Cl)cc43)C(c3ccccc3)C2)cc1 (centres undefined) | 0.02 | 3.6 10^-4No_unit | 55.6 | 
Cc1ccc(C2CC(c3ccccc3)=NN2C(=O)Cn2c(=O)oc3ccccc32)cc1 (centres undefined) | 0.004 | 0.000446 | 8.95 | 
COc1ccc(C2=NN(C(=O)Cn3c(=O)oc4ccc(Cl)cc43)C(c3ccccc3)C2)cc1 (centres undefined) | 0.004 | 0.002 | 1.95 | 

Now from value to compound, other results behind:

Ki [2] [µM] | Ratio Ki [3] | Ki [4] [µM] | SMILES | other results
0.266 | 0.005 | 52 | COc1cccc(C2CC(c3ccc(C)cc3)=NN2C(=O)Cn2c(=O)oc3ccc(C)cc32)c1OC (centres undefined) | 
0.8 | 0.107 | 7.5 | COc1ccc(C2=NN(C(=O)Cn3c(=O)oc4ccc(C)cc43)C(c3ccccc3)C2)cc1 (centres undefined) | 
0.028 | 2.32 10^-4No_unit | 120 | COc1cccc(C2CC(c3ccc(C)cc3)=NN2C(=O)Cn2c(=O)oc3ccccc32)c1OC (centres undefined) | 
0.985 | 0.985 | 1 | COc1cccc(C2CC(c3ccccc3)=NN2C(=O)Cn2c(=O)oc3ccc(Cl)cc32)c1 (centres undefined) | 
0.308 | 0.019 | 15.9 | COc1ccccc1C1=NN(C(=O)Cn2c(=O)oc3ccc(C)cc32)C(c2ccccc2Cl)C1 (centres undefined) | 
0.001 | 1.08 10^-4No_unit | 9.27 | COc1ccccc1C(/C=C/c1ccccc1Cl)=N/NC(=O)Cn1c(=O)oc2ccc(Cl)cc21 | viability at 2 h, 30 µM [5]: 87.4%; viability at 2 h, 7.5 µM [6]: 92.1%; viability at 2 h, 15 µM [7]: 90.6%; Papp at 16 h, 25 ug/ml [1]: 14 ×10⁻⁶ cm/s; Activity [8]: 21.91%; Activity [9]: 93.26%; Activity [10]: 93.41%; Activity [11]: 77.22%
0.012 | 2.22 10^-4No_unit | 54 | COc1ccccc1C(/C=C/c1ccccc1)=N/NC(=O)Cn1c(=O)oc2ccc(C)cc21 | 
0.17 | 0.004 | 41.3 | COc1ccc(C2CC(c3ccccc3)=NN2C(=O)Cn2c(=O)oc3ccc(C)cc32)cc1OC (centres undefined) | 
0.011 | 6.65 10^-4No_unit | 16.6 | COc1ccccc1C(/C=C/c1ccccc1Cl)=N/NC(=O)Cn1c(=O)oc2ccc(C)cc21 | 
0.013 | 0.011 | 1.15 | COc1ccccc1C1=NN(C(=O)Cn2c(=O)oc3ccccc32)C(c2ccccc2Cl)C1 (centres undefined) | 
0.018 | 0.045 | 0.4 | COc1ccc(C2=NN(C(=O)Cn3c(=O)oc4ccc(C)cc43)C(c3ccccc3Cl)C2)cc1 (centres undefined) | 
1.55 | 1.94 10^-4No_unit | 8000 | COc1ccc(C2=NN(C(=O)Cn3c(=O)oc4ccc(Cl)cc43)C(c3cccc(OC)c3OC)C2)cc1 (centres undefined) | 
0.001 | 3.43 10^-5No_unit | 35 | COc1ccc(C(/C=C/c2ccccc2Cl)=N/NC(=O)Cn2c(=O)oc3ccccc32)cc1 | 
0.005 | 2.35 10^-4No_unit | 21.3 | COc1cccc(C2CC(c3ccccc3)=NN2C(=O)Cn2c(=O)oc3ccc(C)cc32)c1 (centres undefined) | 
0.05 | 0.002 | 29 | Cc1ccc(C2=NN(C(=O)Cn3c(=O)oc4ccc(C)cc43)C(c3ccccc3)C2)cc1 (centres undefined) | 
0.06 | 0.008 | 7.5 | COc1cccc(C2=NN(C(=O)Cn3c(=O)oc4ccccc43)C(c3ccccc3Cl)C2)c1 (centres undefined) | 
0.001 | 7.27 10^-5No_unit | 2.75 | COc1ccccc1/C=C/C(=N\NC(=O)Cn1c(=O)oc2ccc(Cl)cc21)c1ccccc1 | viability at 2 h, 30 µM [5]: 87.7%; viability at 2 h, 7.5 µM [6]: 91.3%; viability at 2 h, 15 µM [7]: 89%; Papp at 16 h, 25 ug/ml [1]: 14.6 ×10⁻⁶ cm/s; Activity [8]: 19.55%; Activity [9]: 92.24%; Activity [10]: 97%; Activity [11]: 77.29%
